The values below come from ChEMBL document CHEMBL1817567, “Design of benzimidazole- and benzoxazole-2-thione derivatives as inhibitors of bacterial hyaluronan lyase” (Eur J Med Chem, 2011).

For orientation: inhibition means how much of the control response was suppressed. The IC50 is the concentration that gives 50% inhibition. Lower therefore signals greater potency in that assay. As a reminder, the solubility is the dissolved amount per volume that the medium holds. Lower therefore signals little dissolved substance.

Data set [1] concerns the target T1, Hyaluronidase (Bos taurus) (UniProt Q8SQG8+Q5E985). Kind of data set: Inhibition of bovine testes hyaluronidase at 150 uM after 30 mins at pH 5 by turbidimetric analysis. It counts as protein assay.
For data set [2], the target named is T1, Hyaluronidase (Bos taurus). Nature of the data set: Inhibition of bovine testes hyaluronidase at 2000 uM after 30 mins at pH 5 by turbidimetric analysis. The format is protein assay.
Data set [3] has as its target T1, Hyaluronidase (Bos taurus). Nature of the data set: Inhibition of bovine testes hyaluronidase at 400 uM after 30 mins at pH 5 by turbidimetric analysis. It counts as protein assay.
For data set [4], the target named is T1, Hyaluronidase (Bos taurus). Kind of data set: Inhibition of bovine testes hyaluronidase at 180 uM after 30 mins at pH 5 by turbidimetric analysis. It counts as protein assay.
Data set [5] addresses T1, Hyaluronidase (Bos taurus). Kind of data set: Inhibition of bovine testes hyaluronidase at 170 uM after 30 mins at pH 5 by turbidimetric analysis. It counts as protein assay.
The target of data set [6] is T1, Hyaluronidase (Bos taurus). Nature of the data set: Inhibition of bovine testes hyaluronidase at 49 uM after 30 mins at pH 5 by turbidimetric analysis. It counts as protein assay.
The target in data set [7] is T1, Hyaluronidase (Bos taurus). Nature of the data set: Inhibition of bovine testes hyaluronidase at 460 uM after 30 mins at pH 5 by turbidimetric analysis. It counts as protein assay.
The target in data set [8] is T1, Hyaluronidase (Bos taurus). Nature of the data set: Inhibition of bovine testes hyaluronidase at 200 uM after 30 mins at pH 5 by turbidimetric analysis. The format is protein assay.
Data set [9] in a line: Inhibition of Streptococcus agalactiae 4755 hyaluronidase at pH 5.0 after 30 mins by turbidimetric analysis. A digest of the protocol:
(§1)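 SagHyal4755 (2.9 ng) with BSA and hyaluronan (2 mg/ml stock) in citrate–phosphate/NaCl buffer pH 5.0, 3.8% DMSO final, 30 min at 37 °C. Stopped by alkaline 2.5% CTAB, then 20 min at 25 °C. Residual-substrate turbidity read at 600 nm; no-inhibitor sample = 100%, no-enzyme sample = 0% activity. Enzyme-free compound controls were run.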

The target of data set [10] is T1, Hyaluronidase (Bos taurus). Nature of the data set: Inhibition of bovine testes hyaluronidase at 100 uM after 30 mins at pH 5 by turbidimetric analysis. The format is protein assay.
Data set [11] deals with T1, Hyaluronidase (Bos taurus). Kind of data set: Inhibition of bovine testes hyaluronidase at 3800 uM after 30 mins at pH 5 by turbidimetric analysis. It counts as protein assay.
The target of data set [12] is T1, Hyaluronidase (Bos taurus). Nature of the data set: Inhibition of bovine testes hyaluronidase at 380 uM after 30 mins at pH 5 by turbidimetric analysis. It counts as protein assay.
Data set [13] can be described thus: Inhibition of Streptococcus agalactiae 4755 hyaluronidase after 30 mins by turbidimetric analysis. A digest of the protocol:
as §1

The target in data set [14] is T1, Hyaluronidase (Bos taurus). Nature of the data set: Inhibition of bovine testes hyaluronidase at 4200 uM after 30 mins at pH 5 by turbidimetric analysis. It counts as protein assay.
The target in data set [15] is T1, Hyaluronidase (Bos taurus). Kind of data set: Inhibition of bovine testes hyaluronidase at 80 uM after 30 mins at pH 5 by turbidimetric analysis. The format is protein assay.
In data set [16] the target is T1, Hyaluronidase (Bos taurus). Nature of the data set: Inhibition of bovine testes hyaluronidase at 63 uM after 30 mins at pH 5 by turbidimetric analysis. It counts as protein assay.
The target of data set [17] is T1, Hyaluronidase (Bos taurus). Kind of data set: Inhibition of bovine testes hyaluronidase at 190 uM after 30 mins at pH 5 by turbidimetric analysis. The format is protein assay.
Data set [18] addresses T1, Hyaluronidase (Bos taurus). Kind of data set: Inhibition of bovine testes hyaluronidase at 130 uM after 30 mins at pH 5 by turbidimetric analysis. The format is protein assay.
A short description of data set [19]: Inhibition of Streptococcus agalactiae hyaluronidase.
Data set [20] has as its system Streptococcus agalactiae. Kind of data set: Inhibition of Streptococcus agalactiae 4755 hyaluronidase at 2000 uM after 3 hrs at pH 7.4 by turbidimetric analysis. The procedure, abridged: (§2)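 Same turbidimetric hyaluronan-lyase assay at pH 7.4 (citrate–phosphate/NaCl): SagHyal4755 2.9 ng, hyaluronan (2 mg/ml stock), BSA, 3.8% DMSO final, 3 h at 37 °C. CTAB (2.5%, in 0.5 M NaOH) precipitation, 20 min at 25 °C, A600. Activity scaled between no-inhibitor and no-enzyme samples.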

The test system of data set [21] is Streptococcus agalactiae. Nature of the data set: Inhibition of Streptococcus agalactiae 4755 hyaluronidase at 4200 uM after 30 mins at pH 5.0 by turbidimetric analysis. A digest of the protocol: as §1
The nature of data set [22]: Aqueous solubility of the compound in water. It counts as physicochemical. The procedure, abridged: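 Turbidity at 600 nm of test compound in DMSO added to citrate–phosphate buffer (pH 5 and pH 7.4), water and BSA (0.2 mg/ml stock), at various concentrations, read against a water reference. Enzyme testing used only concentrations showing no turbidity.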
Data set [23] has as its system Streptococcus agalactiae. Kind of data set: Inhibition of Streptococcus agalactiae 4755 hyaluronidase at 4200 uM after 3 hrs at pH 7.4 by turbidimetric analysis. A digest of the protocol:
as §2

Another data set has as its target T2, Hyaluronidase (Bos taurus, UniProt Q8SQG8+Q5E985).
T2 sequence (Q8SQG8 whole entry): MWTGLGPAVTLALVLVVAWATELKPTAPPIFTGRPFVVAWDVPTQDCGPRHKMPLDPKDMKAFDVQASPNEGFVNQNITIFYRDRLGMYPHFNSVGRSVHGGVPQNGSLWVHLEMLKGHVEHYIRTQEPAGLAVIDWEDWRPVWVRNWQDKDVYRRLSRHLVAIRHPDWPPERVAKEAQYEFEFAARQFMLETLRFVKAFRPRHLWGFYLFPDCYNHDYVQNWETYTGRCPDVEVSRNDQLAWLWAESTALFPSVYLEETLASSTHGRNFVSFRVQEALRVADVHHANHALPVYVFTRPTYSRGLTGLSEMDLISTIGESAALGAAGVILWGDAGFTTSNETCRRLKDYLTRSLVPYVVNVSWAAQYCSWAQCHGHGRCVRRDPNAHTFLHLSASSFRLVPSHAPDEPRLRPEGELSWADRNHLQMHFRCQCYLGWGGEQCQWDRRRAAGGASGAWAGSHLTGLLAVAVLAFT
T2 sequence (Q5E985 whole entry): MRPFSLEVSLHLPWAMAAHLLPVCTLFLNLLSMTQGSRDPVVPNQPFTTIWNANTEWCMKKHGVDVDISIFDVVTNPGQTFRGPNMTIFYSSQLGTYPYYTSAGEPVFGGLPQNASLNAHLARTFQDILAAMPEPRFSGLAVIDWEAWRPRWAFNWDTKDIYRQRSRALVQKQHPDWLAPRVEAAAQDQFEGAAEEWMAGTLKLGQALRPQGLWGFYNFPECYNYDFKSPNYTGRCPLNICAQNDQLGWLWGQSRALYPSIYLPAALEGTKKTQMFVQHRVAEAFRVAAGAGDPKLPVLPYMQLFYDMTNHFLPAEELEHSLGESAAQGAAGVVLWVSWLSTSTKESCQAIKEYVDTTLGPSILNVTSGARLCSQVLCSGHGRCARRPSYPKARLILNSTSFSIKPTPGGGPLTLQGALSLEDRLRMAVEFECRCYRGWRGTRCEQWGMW
Nature of the data set: Inhibition of bovine testes hyaluronidase after 30 mins at pH 5 by turbidimetric analysis. The format is protein assay.

Data set [24] concerns Streptococcus agalactiae. Nature of the data set: Inhibition of Streptococcus agalactiae 4755 hyaluronidase at 400 uM after 30 mins at pH 5.0 by turbidimetric analysis. A digest of the protocol: as §1
The test system of data set [25] is Streptococcus agalactiae. Kind of data set: Inhibition of Streptococcus agalactiae 4755 hyaluronidase at 1000 uM after 3 hrs at pH 7.4 by turbidimetric analysis. A digest of the protocol:
as §2

A short description of data set [26]: Inhibition of Streptococcus agalactiae 4755 hyaluronidase at pH 7.4 after 3 hrs by turbidimetric analysis. A digest of the protocol:
as §2

Data set [27] can be described thus: Inhibition of Streptococcus agalactiae 4755 hyaluronidase at pH 7.4. A digest of the protocol: as §2
A short description of data set [28]: Inhibition of Streptococcus agalactiae 4755 hyaluronidase at pH 5.0. The procedure, abridged:
as §1

Data set [29] deals with Streptococcus agalactiae. Kind of data set: Inhibition of Streptococcus agalactiae 4755 hyaluronidase at 300 uM after 3 hrs at pH 7.4 by turbidimetric analysis. A digest of the protocol: as §2
Data set [30] concerns Streptococcus agalactiae. Nature of the data set: Inhibition of Streptococcus agalactiae 4755 hyaluronidase at 150 uM after 30 mins at pH 5.0 by turbidimetric analysis. A digest of the protocol: as §1

SMILES strings stand for the structures. ≈ marks a conversion by molar mass, not a printed value. Calls of active or inactive are those of the source. No cut-off for these calls is given here.

For `CCCCCCCCCCCCCCCC(=O)OC[C@H](O)[C@H]1OC(=O)C(O)=C1O` [ASCORBYL PALMITATE], the inhibition result in [1], in data set [2], in data set [3], in data set [4], in [5] and in data set [6] was “inactive” each time. For the same compound, the inhibition entry in data set [7], in [8], in [10], in data set [11], in [12] and in data set [14] was “inactive” each time. Besides, the inhibition result in data set [15], in [16], in [17] and in [18] was “inactive” throughout. In addition, the IC50 in [9] and in data set [13] was 4.2 µM each time.
For the compound `CC1(C)[C@@H](O)CC[C@]2(C)[C@H]3C(=O)C=C4[C@@H]5C[C@@](C)(C(=O)O)CC[C@]5(C)CC[C@@]4(C)[C@]3(C)CC[C@@H]12` [ENOXOLONE], the 50% inhibitory concentration (IC50) in [19] stood at 60 µM.
With `COC(=O)c1ccc2oc(=S)[nH]c2c1`, the inhibition result in data set [1], in data set [2], in data set [3], in [4], in data set [5] and in data set [6] was “inactive” throughout. Besides, the inhibition entry in data set [7], in [8], in [10], in data set [11], in data set [12] and in [14] was “inactive” each time. Besides, the inhibition result in [15], in data set [16], in [17] and in [18] was “inactive” in each case. The compound also yielded an IC50 in [9] of 1300 µM. In the data set on Streptococcus agalactiae [20], this compound gave an inhibition of 27%.
In the case of `CCn1c(S)nc2ccccc21`, the inhibition entry in data set [1], in data set [2], in [3], in data set [4], in [5] and in [6] was “inactive” throughout. Besides, the inhibition entry in data set [7], in data set [8], in data set [10], in data set [11], in data set [12] and in data set [14] was “inactive” throughout. For the same compound, the inhibition entry in [15], in data set [16], in data set [17] and in data set [18] was “inactive” throughout. The inhibition was determined as 19% in the data set on Streptococcus agalactiae [21] and 28% in the data set with Streptococcus agalactiae [23]. In data set [22], this compound displayed a solubility of 4200 µM (≈ 749 µg/mL).
As to `Oc1ccc(-c2[nH]c3ccccc3c2-c2ccccc2)cc1`, the IC50 at Hyaluronidase is 107 µM.
With `CCn1c(=S)oc2ccccc21`, the inhibition result in [1], in data set [2], in data set [3], in data set [4], in data set [5] and in [6] was “inactive” in each case. Moreover, the inhibition result in data set [7], in data set [8], in data set [10], in data set [11], in [12] and in data set [14] was “inactive” in each case. Also, the inhibition entry in data set [15], in data set [16], in data set [17] and in data set [18] was “inactive” throughout. In addition, the solubility in data set [22] was 400 µM (≈ 71.7 µg/mL). Moreover, the inhibition in the data set on Streptococcus agalactiae [24] was 46%; in the data set with Streptococcus agalactiae [25], 17%.
On to `CCCCCCCCCCn1c(-c2ccc(OS(N)(=O)=O)cc2)cc2ccc(OS(N)(=O)=O)cc21`, for which the inhibition result in data set [1], in [2], in data set [3], in data set [4], in [5] and in [6] was “inactive” throughout. Besides, the inhibition result in data set [7], in [8], in [10], in data set [11], in data set [12] and in data set [14] was “inactive” in each case. For the same compound, the inhibition result in [15], in data set [16], in data set [17] and in [18] was “inactive” each time. Further, the IC50 amounted to 11 µM in data set [9], 16 µM in [26], 16 µM in data set [27] and 11 µM in [28].
`CCCCCC(=O)n1c(=O)oc2ccccc21`: the inhibition result (with Streptococcus agalactiae [29]; in data set [1]; in data set [2]; in data set [3]; in data set [4]; in [5]) was “inactive” throughout. In addition, the inhibition entry in [6], in data set [7], in [8], in data set [10], in data set [11] and in [12] was “inactive” in each case. Besides, the inhibition result (in the data set with Streptococcus agalactiae [30]; in data set [14]; in data set [15]; in data set [16]; in data set [17]; in data set [18]) was “inactive” throughout. The solubility in data set [22] was 150 µM (≈ 35 µg/mL).
